From ChEMBL document CHEMBL5724801, “EUbOPEN Chemogenomics Library - Multiplex” (2024)
Values joined by “and” are separate entries in the source; they are usually repeats but may differ in a detail not shown here. Equal values may be shown once.

Key:
Fibroblast = assay: Multiplex assay against human fibroblast; type: toxicity, cell-based
How it was run: (§1)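 Cells stained live at seeding with Hoechst33342, BioTracker Green Microtubule Cytoskeleton Dye, MitoTracker Red and Annexin V Alexa Fluor 680 were imaged on a CQ1 microscope at 37°C and 5% CO2 after compound addition. Their classification by CellPathfinder machine-learning gating ran from Hoechst high-intensity objects versus normal cells, to healthy, pyknosed or fragmented nuclei among normal cells, to mitotic or apoptotic among pyknosed cells. Tubulin, mitochondrial-mass and membrane-permeability phenotypes are per cents of healthy-nucleus cells.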

HEK-293T = assay: Multiplex assay against HEK293T; type: toxicity, cell-based; conditions: human; how it was run: as §1
[1] = 12 h, 1 µM, compound concentration 1 uM
[2] = 12 h, 10 µM, compound concentration 10 uM
[3] = 24 h, 1 µM, compound concentration 1 uM
[4] = 24 h, 10 µM, compound concentration 10 uM
[5] = 48 h, 1 µM, compound concentration 1 uM
[6] = 48 h, 10 µM, compound concentration 10 uM

Cl.Clc1cc2cc(c1)-c1cnn3ccc(nc13)NCCOCCO2
Population Apoptotic (%) (Fibroblast; [1]): 25.93% and 36.11% | Population Fragmented Nuclei (%) (Fibroblast; [1]): 12.14% and 4.56% | Population Healthy Nuclei (%) (Fibroblast; [1]): 61.65% and 80.5% | Population Hoechst High Intensity Objects (%) (Fibroblast; [1]): 0% | Population Membrane Permeable-Phenotype (%) (Fibroblast; [1]): 11.02% and 2.58% | Population Mitochondria Different-Phenotype (%) (Fibroblast; [1]): 4.72% and 10.82% | Population Mitotic Cells (%) (Fibroblast; [1]): 74.07% and 63.89% | Population Normal (%) (Fibroblast; [1]): 100% | Population Pyknosed Nuclei (%) (Fibroblast; [1]): 26.21% and 14.94% | Population Tubulin-Different-Phenotype (%) (Fibroblast; [1]): 11.02% and 23.2% | Total Cell Count (Fibroblast; [1]): 206 and 241 | Population Apoptotic (%) (Fibroblast; [2]): 10.2% and 20.59% | Population Fragmented Nuclei (%) (Fibroblast; [2]): 10.65% and 5.56% | Population Healthy Nuclei (%) (Fibroblast; [2]): 66.67% and 78.7% | Population Hoechst High Intensity Objects (%) (Fibroblast; [2]): 0% | Population Membrane Permeable-Phenotype (%) (Fibroblast; [2]): 8.33% and 4.71% | Population Mitochondria Different-Phenotype (%) (Fibroblast; [2]): 12.5% and 18.82% | Population Mitotic Cells (%) (Fibroblast; [2]): 89.8% and 79.41% | Population Normal (%) (Fibroblast; [2]): 100% | Population Pyknosed Nuclei (%) (Fibroblast; [2]): 22.69% and 15.74% | Population Tubulin-Different-Phenotype (%) (Fibroblast; [2]): 22.22% and 26.47% | Total Cell Count (Fibroblast; [2]): 216 | Population Apoptotic (%) (Fibroblast; [3]): 31.43% and 41.38% | Population Fragmented Nuclei (%) (Fibroblast; [3]): 12.22% and 6.72% | Population Healthy Nuclei (%) (Fibroblast; [3]): 71.95% and 82.46% | Population Hoechst High Intensity Objects (%) (Fibroblast; [3]): 0% | Population Membrane Permeable-Phenotype (%) (Fibroblast; [3]): 6.29% and 4.52% | Population Mitochondria Different-Phenotype (%) (Fibroblast; [3]): 3.14% and 6.33% | Population Mitotic Cells (%) (Fibroblast; [3]): 68.57% and 58.62% | Population Normal (%) (Fibroblast; [3]): 100% | Population Pyknosed Nuclei (%) (Fibroblast; [3]): 15.84% and 10.82% | Population Tubulin-Different-Phenotype (%) (Fibroblast; [3]): 15.09% and 21.72% | Total Cell Count (Fibroblast; [3]): 221 and 268 | Population Fragmented Nuclei (%) (Fibroblast; [4]): 7.39% and 6.93% | Population Healthy Nuclei (%) (Fibroblast; [4]): 79.13% and 78.79% | Population Hoechst High Intensity Objects (%) (Fibroblast; [4]): 0% | Population Membrane Permeable-Phenotype (%) (Fibroblast; [4]): 3.3% | Population Mitochondria Different-Phenotype (%) (Fibroblast; [4]): 8.79% and 13.74% | Population Mitotic Cells (%) (Fibroblast; [4]): 90.32% and 69.7% | Population Normal (%) (Fibroblast; [4]): 100% | Population Pyknosed Nuclei (%) (Fibroblast; [4]): 13.48% and 14.29% | Population Tubulin-Different-Phenotype (%) (Fibroblast; [4]): 20.33% and 33.52% | Total Cell Count (Fibroblast; [4]): 230 and 231 | Population Apoptotic (%) (Fibroblast; [5]): 31.03% and 50% | Population Fragmented Nuclei (%) (Fibroblast; [5]): 12.03% and 5.81% | Population Healthy Nuclei (%) (Fibroblast; [5]): 75.93% and 90.31% | Population Hoechst High Intensity Objects (%) (Fibroblast; [5]): 0% | Population Membrane Permeable-Phenotype (%) (Fibroblast; [5]): 3.28% and 3% | Population Mitotic Cells (%) (Fibroblast; [5]): 68.97% and 50% | Population Normal (%) (Fibroblast; [5]): 100% | Population Pyknosed Nuclei (%) (Fibroblast; [5]): 12.03% and 3.88% | Total Cell Count (Fibroblast; [5]): 241 and 258 | Population Apoptotic (%) (Fibroblast; [6]): 16.67% and 38.89% | Population Fragmented Nuclei (%) (Fibroblast; [6]): 10.79% and 5.86% | Population Healthy Nuclei (%) (Fibroblast; [6]): 86.72% and 86.61% | Population Hoechst High Intensity Objects (%) (Fibroblast; [6]): 0% | Population Membrane Permeable-Phenotype (%) (Fibroblast; [6]): 1.91% and 6.76% | Population Mitochondria Different-Phenotype (%) (Fibroblast; [6]): 11% and 9.66% | Population Mitotic Cells (%) (Fibroblast; [6]): 83.33% and 61.11% | Population Normal (%) (Fibroblast; [6]): 100% | Population Pyknosed Nuclei (%) (Fibroblast; [6]): 2.49% and 7.53% | Population Tubulin-Different-Phenotype (%) (Fibroblast; [6]): 13.88% and 38.65% | Total Cell Count (Fibroblast; [6]): 241 and 239 | Population Apoptotic (%) (HEK-293T; [1]): 7.52% and 9.38% | Population Fragmented Nuclei (%) (HEK-293T; [1]): 1.41% and 6.41% | Population Hoechst High Intensity Objects (%) (HEK-293T; [1]): 0% | Population Membrane Permeable-Phenotype (%) (HEK-293T; [1]): 0.46% and 0% | Population Mitochondria Different-Phenotype (%) (HEK-293T; [1]): 39.63% and 22.22% | Population Mitotic Cells (%) (HEK-293T; [1]): 92.48% and 90.62% | Population Normal (%) (HEK-293T; [1]): 100% | Population Pyknosed Nuclei (%) (HEK-293T; [1]): 37.46% and 82.05% | Total Cell Count (HEK-293T; [1]): 355 and 156 | Population Apoptotic (%) (HEK-293T; [2]): 20.33% and 8.33% | Population Fragmented Nuclei (%) (HEK-293T; [2]): 2.02% and 1.83% | Population Healthy Nuclei (%) (HEK-293T; [2]): 56.57% and 25% | Population Hoechst High Intensity Objects (%) (HEK-293T; [2]): 0% and 0.61% | Population Membrane Permeable-Phenotype (%) (HEK-293T; [2]): 1.19% and 2.44% | Population Mitochondria Different-Phenotype (%) (HEK-293T; [2]): 35.71% and 26.83% | Population Mitotic Cells (%) (HEK-293T; [2]): 79.67% and 91.67% | Population Normal (%) (HEK-293T; [2]): 100% and 99.39% | Population Pyknosed Nuclei (%) (HEK-293T; [2]): 41.41% and 73.17% | Total Cell Count (HEK-293T; [2]): 297 and 165 | Population Apoptotic (%) (HEK-293T; [3]): 18.58% and 9.43% | Population Fragmented Nuclei (%) (HEK-293T; [3]): 0.93% and 4.73% | Population Hoechst High Intensity Objects (%) (HEK-293T; [3]): 0% | Population Membrane Permeable-Phenotype (%) (HEK-293T; [3]): 1.19% and 0% | Population Mitochondria Different-Phenotype (%) (HEK-293T; [3]): 17.58% and 22.86% | Population Mitotic Cells (%) (HEK-293T; [3]): 81.42% and 90.57% | Population Normal (%) (HEK-293T; [3]): 100% | Population Tubulin-Different-Phenotype (%) (HEK-293T; [3]): 11.16% and 5.71%
